Screen size: about 300,000 compounds; about 4,400 (1.5%) were called active.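 How the source made its calls: active means mean inhibition across valid replicates above about 55% (limit read from the data); inconclusive means mean below that limit but half or more replicates reach it; inactive means mean below it, under half of replicates reach it.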 Shown is part of a subset that was picked to be rich in actives.

The assay is described as follows: inhibitors of intracellular T. cruzi growth, primary screen, luminescence, NIH3T3 host cells (AID 1885).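 Further: signal also drops with host cell toxicity which is not excluded here; 0% = plate median of DMSO wells and 100% = zero luminescence signal; higher percent means less beta-gal luminescence so fewer parasites.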 The note with it: T. cruzi beta-gal in NIH3T3, luminescence, 90 h; active compounds read high; concentration not given here. In short, it runs like this: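 System: Mouse NIH/3T3 fibroblasts infected with β-gal-expressing T. cruzi Tulahuen C4 | Quantity: NIH/3T3 cells, 5,000 per well | Reagent: 5000 reporter trypomastigotes per well | Dosing: Compound pinned at 50 nL/well, DMSO | Schedule: 3 h host attachment, then at least 90 h co-culture | Detection: GalScreen luminescence, 60 min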
As for `CC1CN(S(=O)(=O)c2ccc(C(=O)NN3CCN(C)CC3)cc2)CC(C)O1` (centres undefined), the inhibition is 6.61% (inactive). With `O=C(N/N=C/c1ccccn1)c1cccnc1`, the inhibition is 3.75% (inactive). Take `Cc1ccc2nc(N3CCN(C(=O)c4ccco4)CC3)sc2c1`: the inhibition is -3.92% (inactive). For the compound `COC(=O)c1ccc(SCc2ccccc2)nc1`, the inhibition is -10.6% (inactive). As to `O=C(CCCCCn1c(=S)[nH]c2cc3c(cc2c1=O)OCO3)N1CCN(c2ccc(F)cc2)CC1`, the inhibition was 7.91% (inactive). `CCn1c2c(c3ccc(OC)cc31)CCCC2=O`: the inhibition is -5.03% (inactive). Regarding `Cc1ccc(S(=O)(=O)N(C)C)cc1NC(=O)COC(=O)/C=C/c1cccs1`, the inhibition is -8.51% (inactive). Under `CSc1n[nH]c(=S)n1N` stands -10.3% (inactive).

For `CCCn1c(C2CCCN2c2nc(-c3ccc(OC)cc3)cs2)nc2ccccc21` (centres undefined), the inhibition is -7.75% (inactive). Next, `COc1ccccc1/C=N/Nc1nc(C)c(C(C)=O)s1`: 6.16% (inactive); `CCCCCN(C(=O)CCC(=O)OCCOc1ccc(OC)cc1)c1c(N)n(CCCC)c(=O)[nH]c1=O`: 8.8% (inactive); `CC(Oc1ccc(Br)cc1)C(=O)NCC(c1ccco1)N1CCCCC1` (centres undefined): -0.255% (inactive). Under `c1ccc(C2=Nc3cccc4cccc(c34)N2)cc1` stands 7.49% (inactive); under `C/C(=N\NC(=O)Cc1ccc(Cl)cc1)c1ccccn1`, 64.9% (active). Next, `Cc1cc(C(=O)CCl)c(C)n1CC1COc2ccccc2O1` (centres undefined): 60.4% (active).

With `O=C(Cc1ccc(S(=O)(=O)N2CCOCC2)s1)N1CCN(c2ccc(C(F)(F)F)cc2[N+](=O)[O-])CC1`, the inhibition was 31% (inactive). Next, `C=CS(=O)c1sc(Cl)c(N2CCOCC2)c1[N+](=O)[O-]` (centres undefined): 69.9% (active).

Turning to `CCCn1c(C)cc(-c2csc(NC(=O)CCc3nc4ccccc4c(=O)[nH]3)n2)c1C`, the inhibition was 5.04% (inactive). Under `CC1CCN(C(=S)c2cccc([N+](=O)[O-])c2)CC1` stands 1.31% (inactive). For the compound `CCCNC(=O)c1c(N)n(-c2ccc(S(N)(=O)=O)cc2)c2nc3ccccc3nc12`, the inhibition was -22.9% (inactive). As for `NC(N)=N/N=C/c1ccc(Cl)c([N+](=O)[O-])c1`, the inhibition was 60.6% (active). In the case of `Brc1ccc(-c2csc(N/N=C/c3ccc4c(c3)OCO4)n2)cc1`, the inhibition was 31.5% (inactive). Under `Cc1ccc(-c2ccc(/C=N/NC(=O)CN3CCOCC3)o2)cc1[N+](=O)[O-]` stands -11.4% (inactive). As to `CC(=O)c1nc2ccccc2n1Cc1ccccc1`, the inhibition was 8% (inactive). For the compound `COC(=O)C(C(=O)Nc1cccc(Cl)c1C)C1CCCC1` (centres undefined), the inhibition is -20.2% (inactive). As to `CCN(CC)CCN(C(=O)c1cc(Cl)sc1Cl)c1nc2cc3c(cc2s1)OCO3`, the inhibition was 33.9% (inactive). Take `Cc1c(C(=O)OCC(=O)N2CCCC2=O)oc2ccccc12`: the inhibition was -3.64% (inactive).

`O=C(COC(=O)c1ncc(Cl)c(Cl)c1Cl)NCc1cccs1`: the inhibition was -17.6% (inactive).

For `CCCCCCc1cc2cc(-c3nnc(-c4ccccc4)o3)c(=O)oc2cc1O`, the inhibition is 0.529% (inactive). With `COc1ccc(C2=NN(C(C)=O)C(c3ccccc3)C2)cc1` (centres undefined), the inhibition is -1.39% (inactive).

In the case of `O=C(CCC1CCCN(C(=O)c2ccc(F)c(F)c2)C1)N1CCN(c2ccccn2)CC1` (centres undefined), the inhibition was 9.19% (inactive). With `O=C(NCCC1CCCCN1S(=O)(=O)c1ccc(F)cc1)C(=O)NC1CC1` (centres undefined), the inhibition was -6.12% (inactive). Next, `CCC(=O)Nc1nc2ccccc2n1Cc1ccccc1C`: 45.5% (inactive); `CNC(=O)c1ccc(NC(=O)c2cccc(C(F)(F)F)c2)cc1`: -8.58% (inactive). Regarding `COC(=O)C(C)Sc1ccc2nnc(-c3cccc(F)c3)n2n1` (centres undefined), the inhibition was 19% (inactive).

With `COc1ccccc1CNC(=O)COn1nnc2ccc(S(=O)(=O)N3CCOCC3)cc21`, the inhibition is 3.8% (inactive).

Turning to `O=C(COc1ccc(Br)cc1F)NC1CCN(Cc2ccccc2)CC1`, the inhibition was 38.4% (inactive). On to `CC(=O)Nc1cccc(C(=O)OCC(=O)Nc2nnc(-c3ccccc3)o2)c1`, for which the inhibition was -2% (inactive). In the case of `COc1ccc2sc(N(CCCN(C)C)C(=O)c3ccc(S(=O)(=O)N(C)C4CCCCC4)cc3)nc2c1`, the inhibition is 61% (active). For `O=S(=O)(NC1CCCCC1N1CCN(c2ccccc2F)CC1)c1ccccc1` (centres undefined), the inhibition was 20.8% (inactive).

In the case of `CCc1ccc2nc(N(CCCN(C)C)C(=O)c3ccc4c(c3)OCCO4)sc2c1`, the inhibition is 55.2% (active).

For `Cc1ccccc1NC(=O)C(C)OC(=O)CCC(=O)N(CC(C)C)c1c(N)n(CC(C)C)c(=O)[nH]c1=O` (centres undefined), the inhibition is 0.843% (inactive). Regarding `CC1CCN(c2ccc(-c3ccc(NC(=O)c4ccco4)cc3)nn2)CC1`, the inhibition was 6.55% (inactive). Turning to `N#C/C(=C\c1ccccc1C(F)(F)F)C(=O)Nc1ccccc1F`, the inhibition is -1.24% (inactive). Consider `O=C(NCC(c1ccco1)N1CCc2ccccc2C1)c1ccccc1Cl` (centres undefined), for which the inhibition was -5.54% (inactive). For the compound `CC(=O)c1sc(N/N=C\c2ccc(C)cc2)nc1C`, the inhibition is -6.96% (inactive). As for `CCOc1ccc2ccccc2c1/C=N/NC(=O)c1c(C)cc(C)[nH]c1=O`, the inhibition is 13.7% (inactive). Regarding `Cc1cccc(-n2ncc(Cl)c(Cl)c2=O)c1`, the inhibition is 65.8% (active). For the compound `CC(C)CN(C(=O)COC(=O)c1ccc2ccccc2c1)c1c(N)n(Cc2ccccc2)c(=O)[nH]c1=O`, the inhibition was 2.62% (inactive).

In the case of `Cc1cccc(NC(=O)c2ccc([N+](=O)[O-])o2)c1`, the inhibition was 41.2% (inactive). Regarding `Cc1[nH]c2ccccc2c1CCN(Cc1cccs1)C(=S)NC(C)(C)C`, the inhibition was 26.1% (inactive).

`COc1ccc(C(=NN)c2ccc(OC)cc2)cc1`: the inhibition is -17.9% (inactive). `CCc1c(C)nc2c(-c3ccccc3)c(C)nn2c1Nc1ccc(NC(C)=O)cc1`: the inhibition was 54.5% (active). Turning to `Brc1ccc(-c2csc(N/N=C/c3cccnc3)n2)cc1`, the inhibition was 69.8% (active). With `CCCCN(CCCC)CCCNC(=O)CN1C(=O)COc2ccc(S(=O)(=O)N3CCC(C)CC3)cc21`, the inhibition is 10.4% (inactive).

For the compound `CN(C1CCS(=O)(=O)C1)S(=O)(=O)c1ccc2ccccc2c1` (centres undefined), the inhibition was -3.79% (inactive). Turning to `COc1ccc2c(CC(=O)OCC(=O)Nc3ccccc3[N+](=O)[O-])coc2c1`, the inhibition was 16.9% (inactive). Next, `Nc1nc(Sc2ncccc2[N+](=O)[O-])n[nH]1`: -19.9% (inactive). Turning to `O=C(CN1CCCCCC1)Nc1ccc(S(=O)(=O)N2CCCCC2)cc1`, the inhibition is -0.319% (inactive). With `CCOc1ccc(NC(=O)COc2ccc(C(=O)N3CCC(C(N)=O)CC3)cc2OC)cc1`, the inhibition is -10.5% (inactive). On to `CCc1ccccc1NC(=O)CN(c1ccc(OC)cc1OC)S(=O)(=O)c1ccccc1[N+](=O)[O-]`, for which the inhibition was 58.4% (active). Regarding `CCCCn1c(N)c(N2CCOCC2)c(=O)n(CC(=O)NCCc2ccccc2)c1=O`, the inhibition is -20% (inactive).

Regarding `Cc1cccc(C(=O)NCCCN(C)CCCNC(=O)c2cccc(C)c2)c1`, the inhibition was 66.4% (active). Turning to `CCCc1nc2c(c(=O)c3ccccc3n2C)c(=O)n1-c1cc(C)cc(C)c1`, the inhibition was 34.2% (inactive). With `COc1nc(N=C(N)N)nc2c(C)cccc12`, the inhibition was 44.2% (inactive). Under `N=c1oc2ccccc2cc1C(=O)NCc1ccccc1` stands -12.9% (inactive). With `CN(c1ccccc1)S(=O)(=O)c1cccc(C(=O)NNC(=O)c2ccncc2)c1`, the inhibition is 5.43% (inactive).

In the case of `COc1ccc(Cc2nnc(SCC(=O)Nc3ccc(C)c(Cl)c3)[nH]c2=O)cc1`, the inhibition was 23.1% (inactive). As for `Cc1oc(C)c(C(=O)NCCCC(=O)O)c1C(=O)NCCCC(=O)O`, the inhibition was -21.2% (inactive). As for `COc1ccc(CNC(=O)C2CCN(C(=O)c3ccccc3)CC2)cc1`, the inhibition is -1.19% (inactive). With `COc1cccc(COC(=O)C2CCN(S(=O)(=O)c3ccc(Cl)cc3)CC2)c1OC`, the inhibition was -3.47% (inactive). In the case of `CCCOc1ccc(NC(=O)C2OC3OC(C)(C)OC3C3OC(C)(C)OC23)cc1` (centres undefined), the inhibition was 4.62% (inactive). Regarding `COc1ccc(N2CC(NS(=O)(=O)c3ccc4ccccc4c3)CC2=O)cc1` (centres undefined), the inhibition is -4.61% (inactive).

In the case of `Cc1cccc(NC(=O)c2sc(-c3ccccc3)nc2-c2ccc([N+](=O)[O-])cc2)c1`, the inhibition was 55.5% (active). Take `CCOC(=O)c1cnc(-c2ccccc2)nc1Oc1ccc(C)cc1`: the inhibition was 7.98% (inactive). Turning to `S=C(Nc1ccc(Br)cc1Cl)NC1CCN(Cc2ccccc2)CC1`, the inhibition is 60.4% (active).

As for `Oc1ccc(CN2CCN(c3ncccn3)CC2)cc1`, the inhibition was -5.02% (inactive). On to `S=C(NCCc1ccccc1)N1CCn2cccc2C1c1ccncc1` (centres undefined), for which the inhibition is 23.4% (inactive).

Consider `Cc1cc(C(=O)NC2CCN(Cc3ccccc3)CC2)n[nH]1`, for which the inhibition was 14.6% (inactive). On to `CC(C)(C)c1ccc(C(=O)NCCn2c(N)c(C#N)c3nc4ccccc4nc32)cc1`, for which the inhibition is -43.8% (inactive).

Take `CCOC(=O)C[C@H]1c2ccc(C(F)(F)F)cc2S(=O)(=O)N1c1ccccc1`: the inhibition was -7.83% (inactive).

As to `C=CCOc1ccc(/C=C/C(=O)OCC(=O)NCC2CCCO2)cc1` (centres undefined), the inhibition was -9.89% (inactive). For `Cc1occc1C(=O)N/N=C/c1ccc(-c2cccc([N+](=O)[O-])c2)o1`, the inhibition is 67.8% (active). For `Cc1c(Cl)c([N+](=O)[O-])nn1CCCC(=O)NC(C)c1ccccc1` (centres undefined), the inhibition was 6.9% (inactive). As for `CN1CCc2ccccc2C1Cc1ccccc1NC(=O)c1sc2ccccc2c1Cl` (centres undefined), the inhibition was 54.6% (active). As to `COc1ccc(C(=O)NC(=S)N2CCCCC2c2cccnc2)cc1OC` (centres undefined), the inhibition is 57.2% (active).

As to `O=C(N/N=C/c1cccc(OC(=O)c2ccc([N+](=O)[O-])cc2)c1)c1cccnc1`, the inhibition is -36.5% (inactive). Next, `O=C(COc1ccc2ccc(=O)oc2c1)NCC(O)c1ccccc1` (centres undefined): -12.4% (inactive). Turning to `NC(=O)C1(N2CCCCC2)CCN(C2CC(=O)N(Cc3ccc(N4CCCC4=O)cc3)C2=O)CC1` (centres undefined), the inhibition is 7.91% (inactive). On to `O=C(NNC(=O)c1cc(-c2ccccc2Cl)nc2ccccc12)c1csc(N2CCOCC2)n1`, for which the inhibition was -2.25% (inactive). For `Cc1cc(C)c(C)c(S(=O)(=O)N2CCN(C(=O)c3ccc4c(=O)n5c(nc4c3)CCC5)CC2)c1C`, the inhibition is -5.27% (inactive). With `COc1ccc(-c2oc(/N=C/N3CCCC3)c(C#N)c2-c2ccc(OC)cc2)cc1`, the inhibition was 57.6% (active). With `Cc1cc(-c2ccccc2)n2nc(C)c(-c3ccccc3)c2n1`, the inhibition is 32.1% (inactive). As for `CCN(CC(=O)NCc1cccs1)S(=O)(=O)c1ccc(NC(C)=O)cc1`, the inhibition was -2.26% (inactive).

As usually defined, the inhibition is the drop in the measured response relative to a control, in per cent.

The values are drawn from PubChem BioAssay AID1885 (Broad Institute, 2009).
